Data taken from ChEMBL document CHEMBL2375217, “Structure activity relationship of phenolic diterpenes from Salvia officinalis as activators of the nuclear factor E2-related factor 2 pathway” (Bioorg Med Chem, 2013).
Calls of active or inactive are those of the source. No cut-off for these calls is given here.

Experiments:
[1] = molecular target: T1, Nuclear factor erythroid 2-related factor 2 (Mus musculus) (UniProt Q60795); assay: Activation of Nrf2/ARE in E15 stage mouse primary cortical neurons at 6.25 to 50 uM after 48 hrs by human placental alkaline phosphatase reporter gene assay; type: cell-based; conditions: Cerebral cortex neuron
T1 sequence (whole entry): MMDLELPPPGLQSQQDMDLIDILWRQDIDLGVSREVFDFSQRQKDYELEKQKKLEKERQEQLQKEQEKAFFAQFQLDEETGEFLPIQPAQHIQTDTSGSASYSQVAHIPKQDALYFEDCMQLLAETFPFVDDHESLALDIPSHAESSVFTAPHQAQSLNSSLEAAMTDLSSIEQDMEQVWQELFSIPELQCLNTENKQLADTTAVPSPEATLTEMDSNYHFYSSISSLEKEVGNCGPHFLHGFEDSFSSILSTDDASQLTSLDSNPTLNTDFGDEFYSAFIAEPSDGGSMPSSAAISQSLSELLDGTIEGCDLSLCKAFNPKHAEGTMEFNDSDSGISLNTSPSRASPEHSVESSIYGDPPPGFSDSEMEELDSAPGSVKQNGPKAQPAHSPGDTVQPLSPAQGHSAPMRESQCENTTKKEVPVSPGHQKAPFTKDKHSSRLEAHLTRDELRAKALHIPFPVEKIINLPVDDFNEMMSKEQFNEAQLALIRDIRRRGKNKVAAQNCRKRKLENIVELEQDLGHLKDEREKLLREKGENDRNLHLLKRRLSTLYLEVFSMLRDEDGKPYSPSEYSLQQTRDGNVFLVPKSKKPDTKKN
How it was run: (§1)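 Mixed cortical cultures (~40% astrocytes/60% neurons) from E15 ARE-hPAP reporter mice, hPAP driven by 51 bp rat NQO1 ARE promoter segment; 6 days in vitro, then compound in DMSO (0.1% final) for 48 h. Lysis in TMNC, endogenous phosphatase heat-inactivated in 200 mM DEA at 65 °C; CSPD chemiluminescence, hPAP-negative baseline subtracted; fold over vehicle, n = 5.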

[2] = molecular target: T1, Nuclear factor erythroid 2-related factor 2 (Mus musculus); assay: Activation of Nrf2/ARE in E15 stage mouse primary cortical neurons after 48 hrs by human placental alkaline phosphatase reporter gene assay; type: cell-based; conditions: Cerebral cortex neuron; how it was run: as §1
[3] = Cytotoxicity against E15 stage mouse primary cortical neurons at 25 uM by MTS assay; type: cell-based; conditions: cerebral cortex neuron
How it was run: (§2)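 Mixed cortical cultures from E15 ARE-hPAP mice, 6 days in vitro (5% O2), exposed 48 h to compound in DMSO (0.1% final). Viability read by soluble MTS assay, normalised to vehicle as percent; mean ± SEM, n = 5, one-way ANOVA with Newman-Keuls.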

[4] = molecular target: T1, Nuclear factor erythroid 2-related factor 2 (Mus musculus); assay: Induction of Nrf2/ARE-mediated GCLC gene expression in E15 stage mouse primary cortical neurons at 10 uM after 24 hrs by qPCR analysis; type: cell-based; conditions: Cerebral cortex neuron
How it was run: (§3)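 E15 ARE-hPAP mouse mixed cortical cultures treated 24 h with compound or vehicle; total RNA harvested for quantitative PCR, normalised to GAPDH, fold change vs vehicle; n = 8 treated, n = 4 vehicle.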

[5] = molecular target: T1, Nuclear factor erythroid 2-related factor 2 (Mus musculus); assay: Induction of Nrf2/ARE-mediated NQO1 gene expression in E15 stage mouse primary cortical neurons at 10 uM after 24 hrs by qPCR analysis; type: cell-based; conditions: Cerebral cortex neuron; how it was run: as §3
[6] = molecular target: T1, Nuclear factor erythroid 2-related factor 2 (Mus musculus); assay: Activation of Nrf2/ARE in E15 stage mouse primary cortical neurons at 50 uM after 48 hrs by human placental alkaline phosphatase reporter gene; type: cell-based; conditions: Cerebral cortex neuron; how it was run: as §1
[7] = test system: Cerebral cortex neuron; assay: Neuroprotective activity against H2O2-induced toxicity in E15 stage mouse primary cortical neurons at 10 uM incubated for 48 hrs prior to H2O2-treatment measured after 24 hrs by MTS assay; type: functional, cell-based
How it was run: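 Cortical cultures pretreated 48 h with compound or vehicle, then exposed to increasing H2O2 concentrations for 24 h; viability by soluble MTS assay. n = 4 compound, n = 8 vehicle; one-way ANOVA with Newman-Keuls.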

[8] = molecular target: T1, Nuclear factor erythroid 2-related factor 2 (Mus musculus); assay: Activation of Nrf2/ARE in E15 stage mouse primary cortical neurons at 25 uM after 48 hrs by human placental alkaline phosphatase reporter gene assay relative to control; type: cell-based; conditions: Cerebral cortex neuron; how it was run: as §1
[9] = test system: Cerebral cortex neuron; assay: Neuroprotective activity against H2O2-induced oxidative stress in E15 stage mouse primary cortical neurons at 10 uM incubated for 48 hrs prior to H2O2-treatment measured after 24 hrs by TUNEL/DAPI staining-based microscopic analysis; type: functional, cell-based
How it was run: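 Cortical cultures pretreated 48 h with compound or vehicle, then 35 μM H2O2 for 24 h; fragmented DNA detected by TUNEL staining, nuclei counterstained with DAPI, imaged by photomicroscopy.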

[10] = Cytotoxicity against E15 stage mouse primary cortical neurons at 50 uM by MTS assay; type: cell-based; conditions: cerebral cortex neuron; how it was run: as §2
[11] = test system: Cerebral cortex neuron; assay: Neuroprotective activity against H2O2-induced toxicity in E15 stage mouse primary cortical neurons at 20 uM incubated for 48 hrs prior to H2O2-treatment measured after 24 hrs by MTS assay; type: functional, cell-based
How it was run: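 Mixed cortical cultures (~40% astrocytes, 60% neurons) from E15 ARE-hPAP reporter mouse pups were pretreated with compound or vehicle for 48 h. They were then challenged with increasing H2O2 concentrations for 24 h. Viability was read by soluble MTS assay. Mean ± SEM, n = 4 compound, n = 8 vehicle. One-way ANOVA with Newman-Keuls.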

[12] = test system: Cerebral cortex neuron; assay: Neuroprotective activity against H2O2-induced oxidative stress in E15 stage mouse primary cortical neurons at 20 uM incubated for 48 hrs prior to H2O2-treatment measured after 24 hrs by TUNEL/DAPI staining-based microscopic analysis; type: functional, cell-based
How it was run: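 Mixed cortical cultures (~40% astrocytes, 60% neurons) from E15 ARE-hPAP reporter mouse pups were pretreated with compound or vehicle for 48 h. They were then exposed to 35 μM H2O2 for a further 24 h. Fragmented DNA was stained by TUNEL and nuclei by DAPI, and both were imaged by photomicroscopy.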

[13] = molecular target: T1, Nuclear factor erythroid 2-related factor 2 (Mus musculus); assay: Induction of Nrf2/ARE-mediated GCLM gene expression in E15 stage mouse primary cortical neurons at 20 uM after 24 hrs by qPCR analysis; type: cell-based; conditions: Cerebral cortex neuron
How it was run: (§4)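 Mixed cortical cultures (~40% astrocytes, 60% neurons) from E15 ARE-hPAP reporter mouse pups, grown in Neurobasal/B27 medium at 37 °C under 5% O2, 5% CO2. Treated with compound or vehicle for 24 h. Total RNA used for quantitative PCR, normalised to GAPDH and expressed as fold change relative to vehicle. Mean ± SEM, n = 8 treated, n = 4 vehicle. One-way ANOVA with Newman-Keuls.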

[14] = molecular target: T1, Nuclear factor erythroid 2-related factor 2 (Mus musculus); assay: Induction of Nrf2/ARE-mediated GCLC gene expression in E15 stage mouse primary cortical neurons at 20 uM after 24 hrs by qPCR analysis; type: cell-based; conditions: Cerebral cortex neuron; how it was run: as §4
[15] = molecular target: T1, Nuclear factor erythroid 2-related factor 2 (Mus musculus); assay: Induction of Nrf2/ARE-mediated NQO1 gene expression in E15 stage mouse primary cortical neurons at 20 uM after 24 hrs by qPCR analysis; type: cell-based; conditions: Cerebral cortex neuron; how it was run: as §4

SMILES | Activity [1] | Activity [2] | Activity [10] | further results
CC(C)(C)c1cc(O)ccc1O | Active | – | – | –
CC(C)c1cc2c(c(O)c1O)C1=C(CC2)C(C)(C)CCC1=O | Active | Dose-dependent effect | – | –
CC(C)c1cc2c(c(O)c1O)[C@@]13CCCC(C)(C)[C@@H]1[C@H](OC3=O)[C@@H]2O | Active | Dose-dependent effect | – | –
CC(C)c1cc2c(c(O)c1O)[C@@]13CCCC(C)(C)[C@@H]1[C@H](OC3=O)[C@H]2O | Active | Dose-dependent effect | – | –
COc1c(C(C)C)cc2c(c1O)[C@@]1(C(=O)O)CCCC(C)(C)[C@@H]1CC2 | inactive | – | – | –
CC(C)c1cc2c(c(O)c1O)[C@@]1(C=O)CCCC(C)(C)[C@@H]1CC2 [CARNOSALDEHYDE] | – | Dose-dependent effect | Toxic | Activity [3]: Toxic; Activity [4]: Active; Activity [5]: Active; Activity [6]: inactive; Activity [7]: Active; fold change (FC) [8]: 50; Activity [9]: Active
CC(C)c1cc2c(c(O)c1O)[C@@]1(C(=O)O)CCCC(C)(C)[C@@H]1CC2 [CARNOSIC ACID] | Active | Dose-dependent effect | Toxic | –
CC(C)c1cc2c(c(O)c1O)[C@@]13CCCC(C)(C)[C@@H]1C[C@@H]2OC3=O [CARNOSOL] | – | Dose-dependent effect | Toxic | Activity [11]: Active; Activity [12]: Active; Activity [6]: inactive; fold change (FC) [8]: 50; Activity [13]: Active; Activity [14]: Active; Activity [15]: Active
